Results as given in paper PMC5131813 (Molecular Pain, 2016).

Legend:
CCI, SNL, CFA = details: cited from earlier work
[1] = test system: AITC-induced licking/biting; details: cited from earlier work
[2] = test system: open field activity in rats; assay: Open field activity; type: in vivo; details: rat open field, 60 min; for effect on total distance traveled vs vehicle: AMG0902 30-300 mg/kg, gabapentin 200 mg/kg p.o.
Summary of the method: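 Male Sprague-Dawley rats (220–300 g) were kept on a reversed light cycle for ≥1 week and acclimated 1 h. Test compound (30, 100 or 300 mg/kg), vehicle or gabapentin 200 mg/kg p.o. (same vehicle) was given 1 h before the rat was placed in a 41×41×38 cm box with 32 photocells. Beam breaks, distance, time and stereotypic movements were logged per minute over 60 min.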

[3] = test system: CFA-induced hypersensitivity; assay: CFA-induced decreased rearing in an open field assay; type: in vivo; details: rat; for rearing time: 23 h after CFA, 60 min, CFA vehicle 204 ± 25 s; for effect on CFA-induced reduction in rearing: naproxen sodium 3 mg/kg, AMG0902 up to 100 mg/kg
[4] = Plasma protein binding by ultracentrifugation; type: in vitro ADME; details: male, rat
Summary of the method: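 Test compound at 5 µg/mL was incubated in male rat plasma for 15 min at 37 °C, then ultracentrifuged at 16,128 × g for 3 h at 37 °C. Samples were precipitated with acetonitrile containing internal standard, dried under nitrogen, reconstituted in methanol/water 50:50 and quantified by LC-MS/MS against calibration standards. The unbound fraction was taken as measured/nominal concentration.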

[5] = test system: SNL-induced tactile allodynia; assay: SNL-induced tactile allodynia; type: in vivo; details: rat; 1 h and 2 h
Summary of the method: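 Two weeks after spinal nerve ligation, rats on a metal mesh floor were tested with nine von Frey filaments at near-equal log intervals. Filaments were applied to the mid-plantar glabrous area of the injured paw, and the 50% withdrawal threshold was found by the up-down method. After a baseline reading, rats received oral vehicle, test compound (100 or 300 mg/kg) or gabapentin 200 mg/kg and were retested at 1 and 2 h. Thresholds were log-transformed before statistics.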

[6] = Pharmacokinetics in plasma and brain; type: in vivo; details: Sprague-Dawley, rat
rTRPA1 = rTRPA1 (Rattus norvegicus, UniProt Q6RI86); assay: rTRPA1 agonism assay; type: cell-based
rTRPA1, sequence (Q6RI86 whole entry): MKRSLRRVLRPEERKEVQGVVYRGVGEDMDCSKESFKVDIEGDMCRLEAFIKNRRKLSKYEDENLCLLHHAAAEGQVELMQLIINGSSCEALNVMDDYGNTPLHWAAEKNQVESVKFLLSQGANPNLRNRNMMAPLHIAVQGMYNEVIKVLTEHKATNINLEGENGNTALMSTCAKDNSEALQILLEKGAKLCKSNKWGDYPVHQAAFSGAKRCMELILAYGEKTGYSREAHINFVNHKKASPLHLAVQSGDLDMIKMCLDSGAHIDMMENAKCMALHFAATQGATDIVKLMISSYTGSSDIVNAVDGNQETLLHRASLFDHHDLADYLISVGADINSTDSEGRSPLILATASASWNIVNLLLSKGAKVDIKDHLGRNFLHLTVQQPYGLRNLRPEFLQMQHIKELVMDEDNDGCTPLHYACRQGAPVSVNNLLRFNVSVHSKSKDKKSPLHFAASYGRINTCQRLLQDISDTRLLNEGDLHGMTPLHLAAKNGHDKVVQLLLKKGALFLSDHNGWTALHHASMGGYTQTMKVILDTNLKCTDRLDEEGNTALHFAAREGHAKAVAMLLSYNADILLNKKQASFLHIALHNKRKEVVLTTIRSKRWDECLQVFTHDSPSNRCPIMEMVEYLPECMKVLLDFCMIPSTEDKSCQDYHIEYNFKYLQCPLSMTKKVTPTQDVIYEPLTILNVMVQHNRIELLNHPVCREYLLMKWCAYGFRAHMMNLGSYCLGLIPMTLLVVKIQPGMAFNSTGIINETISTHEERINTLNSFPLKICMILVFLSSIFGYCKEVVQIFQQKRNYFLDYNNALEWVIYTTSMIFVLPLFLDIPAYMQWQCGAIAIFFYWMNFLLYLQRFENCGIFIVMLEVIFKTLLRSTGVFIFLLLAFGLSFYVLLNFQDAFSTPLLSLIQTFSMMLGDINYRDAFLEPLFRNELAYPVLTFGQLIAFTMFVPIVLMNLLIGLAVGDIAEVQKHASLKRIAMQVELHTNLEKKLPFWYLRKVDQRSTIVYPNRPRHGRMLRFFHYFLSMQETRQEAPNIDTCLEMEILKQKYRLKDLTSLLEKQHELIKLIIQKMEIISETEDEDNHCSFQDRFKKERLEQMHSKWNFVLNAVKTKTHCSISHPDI

rat TRPA1 = rat TRPA1 (Rattus norvegicus, UniProt Q6RI86); assay: Agonist-induced TRPA1 activation in stably expressing CHO cells; type: cell-based; details: for IC50: stably expressing CHO cells
rat TRPA1, sequence (Q6RI86 whole entry): as above

TRPA1 [7] = target: T1, TRPA1 (Rattus norvegicus, UniProt Q6RI86); assay: AITC-induced licking/flinching model; type: in vivo; details: po, read-out: Rat AITC PD model IC90
T1 sequence (Q6RI86 whole entry): as above
Summary of the method: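 Rats dosed p.o. at 0.3, 1, 3 or 10 mg/kg, or vehicle (1% Tween80/2% HPMC/97% water/methanesulfonic acid, pH 2.2), 60 min before intraplantar AITC (30 µl, in 0.5% Tween 80/PBS). A blinded observer counted flinches and guard/licks >3 s for 1 min post-injection. Plasma levels were measured by LC-MS/MS. IC90 came from sigmoidal fit of individual response versus plasma concentration.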

TRPA1 [8] = target: T1, TRPA1; details: 1, 3, 10, and 30 mg/kg; cited from earlier work
hTRPV1 = hTRPV1 (Homo sapiens, UniProt Q8NER1); assay: TRP channel selectivity, calcium assay; type: cell-based
hTRPV1, sequence (Q8NER1 whole entry): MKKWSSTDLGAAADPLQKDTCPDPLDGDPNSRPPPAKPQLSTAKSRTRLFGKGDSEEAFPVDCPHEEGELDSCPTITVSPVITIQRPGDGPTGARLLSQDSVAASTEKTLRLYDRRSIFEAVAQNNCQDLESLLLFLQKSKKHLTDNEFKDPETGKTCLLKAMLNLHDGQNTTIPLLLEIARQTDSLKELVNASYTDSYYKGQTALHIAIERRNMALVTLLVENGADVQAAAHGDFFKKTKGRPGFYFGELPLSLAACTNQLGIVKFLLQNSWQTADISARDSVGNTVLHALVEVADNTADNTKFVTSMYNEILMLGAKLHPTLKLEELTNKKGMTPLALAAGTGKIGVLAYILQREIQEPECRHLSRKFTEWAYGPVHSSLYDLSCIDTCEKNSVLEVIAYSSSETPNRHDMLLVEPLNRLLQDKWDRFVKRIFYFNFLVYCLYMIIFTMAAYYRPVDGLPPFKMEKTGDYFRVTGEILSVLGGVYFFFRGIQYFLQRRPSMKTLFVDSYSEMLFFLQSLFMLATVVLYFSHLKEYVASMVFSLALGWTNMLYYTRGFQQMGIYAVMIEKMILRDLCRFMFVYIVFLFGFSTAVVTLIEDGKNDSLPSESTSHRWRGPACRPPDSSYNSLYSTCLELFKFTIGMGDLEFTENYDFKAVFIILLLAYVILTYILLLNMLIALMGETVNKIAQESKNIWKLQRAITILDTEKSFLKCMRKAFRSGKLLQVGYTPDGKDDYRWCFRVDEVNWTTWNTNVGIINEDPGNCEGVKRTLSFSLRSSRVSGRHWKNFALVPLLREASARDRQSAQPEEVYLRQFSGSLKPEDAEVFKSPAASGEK

rat TRPV1 = rat TRPV1 (Rattus norvegicus, UniProt O35433); assay: TRP channel selectivity, luminescence calcium assay in CHO cells; type: cell-based
rat TRPV1, sequence (O35433 whole entry): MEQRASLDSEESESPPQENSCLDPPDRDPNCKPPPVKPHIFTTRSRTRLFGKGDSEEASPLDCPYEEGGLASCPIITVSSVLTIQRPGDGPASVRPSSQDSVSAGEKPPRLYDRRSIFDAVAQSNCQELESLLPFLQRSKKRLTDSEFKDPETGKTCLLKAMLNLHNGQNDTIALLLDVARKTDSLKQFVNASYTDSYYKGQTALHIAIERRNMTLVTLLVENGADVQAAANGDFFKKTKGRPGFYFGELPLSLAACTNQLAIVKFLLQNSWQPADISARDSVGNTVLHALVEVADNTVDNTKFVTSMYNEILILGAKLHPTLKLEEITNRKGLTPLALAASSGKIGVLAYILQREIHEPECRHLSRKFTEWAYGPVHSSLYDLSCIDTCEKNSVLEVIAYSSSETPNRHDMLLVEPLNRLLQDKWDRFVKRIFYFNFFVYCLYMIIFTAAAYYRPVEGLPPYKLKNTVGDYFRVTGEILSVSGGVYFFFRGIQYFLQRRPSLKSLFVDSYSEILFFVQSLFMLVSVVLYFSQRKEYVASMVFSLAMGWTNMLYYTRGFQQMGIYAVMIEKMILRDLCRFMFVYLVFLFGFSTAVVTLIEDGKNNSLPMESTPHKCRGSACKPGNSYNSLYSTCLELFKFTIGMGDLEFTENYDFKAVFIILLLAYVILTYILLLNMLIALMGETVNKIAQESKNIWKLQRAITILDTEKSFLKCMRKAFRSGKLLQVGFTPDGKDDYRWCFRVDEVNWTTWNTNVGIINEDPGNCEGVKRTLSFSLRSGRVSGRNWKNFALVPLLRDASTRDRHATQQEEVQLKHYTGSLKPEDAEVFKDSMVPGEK
Summary of the method: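 A CHO line constitutively expressing rat TRPV1 plus aequorin was used without tetracycline induction. Cells were loaded for 2 h with 15 µM coelenterazine in pH 7.2 F12 containing 30 mM HEPES. Test compound was added 2.5 min before 0.5 µM capsaicin. Luminescence was recorded by a CCD-camera luminometer, and IC50 was derived by curve fitting.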

mouse TRPA1 = mouse TRPA1 (Mus musculus, UniProt Q8BLA8); assay: TRPA1 activation by AITC, antagonist assay; type: cell-based
human TRPA1 = human TRPA1 (Homo sapiens, UniProt O75762); assay: TRPA1 activation by AITC, antagonist assay; type: cell-based; details: read-out: human TRPA1 activation by AITC IC90
human TRPA1, sequence (O75762 whole entry): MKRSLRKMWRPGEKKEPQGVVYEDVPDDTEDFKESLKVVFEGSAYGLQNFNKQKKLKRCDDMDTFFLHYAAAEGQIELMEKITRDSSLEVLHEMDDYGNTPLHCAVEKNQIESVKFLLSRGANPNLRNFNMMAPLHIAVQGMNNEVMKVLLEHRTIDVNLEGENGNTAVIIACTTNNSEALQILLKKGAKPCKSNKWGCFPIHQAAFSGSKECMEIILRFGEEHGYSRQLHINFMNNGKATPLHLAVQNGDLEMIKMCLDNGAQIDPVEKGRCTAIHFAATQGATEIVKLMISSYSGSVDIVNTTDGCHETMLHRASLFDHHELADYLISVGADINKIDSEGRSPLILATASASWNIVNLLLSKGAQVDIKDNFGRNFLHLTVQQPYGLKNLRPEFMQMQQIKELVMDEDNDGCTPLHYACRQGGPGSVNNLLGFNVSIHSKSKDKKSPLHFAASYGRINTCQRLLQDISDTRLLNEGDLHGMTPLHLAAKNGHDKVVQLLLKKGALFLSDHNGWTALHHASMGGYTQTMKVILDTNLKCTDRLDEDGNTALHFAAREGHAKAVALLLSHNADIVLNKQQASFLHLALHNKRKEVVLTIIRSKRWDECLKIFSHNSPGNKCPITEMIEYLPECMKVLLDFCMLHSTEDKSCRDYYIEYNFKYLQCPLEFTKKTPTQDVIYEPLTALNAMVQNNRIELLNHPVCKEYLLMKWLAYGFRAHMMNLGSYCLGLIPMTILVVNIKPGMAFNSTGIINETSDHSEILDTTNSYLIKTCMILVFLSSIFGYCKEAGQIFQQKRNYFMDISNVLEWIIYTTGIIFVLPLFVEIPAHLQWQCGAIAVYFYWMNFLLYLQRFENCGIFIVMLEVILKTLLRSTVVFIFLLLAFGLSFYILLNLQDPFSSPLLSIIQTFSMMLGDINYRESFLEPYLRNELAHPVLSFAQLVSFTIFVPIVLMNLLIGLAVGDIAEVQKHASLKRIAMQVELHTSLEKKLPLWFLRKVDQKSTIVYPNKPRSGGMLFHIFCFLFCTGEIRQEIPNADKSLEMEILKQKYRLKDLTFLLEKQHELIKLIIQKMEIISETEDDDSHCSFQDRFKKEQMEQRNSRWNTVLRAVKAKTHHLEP

hTRPV4 = hTRPV4 (Homo sapiens, UniProt Q9HBA0); assay: TRP channel selectivity, luminescence calcium assay in CHO cells; type: cell-based
hTRPV4, sequence (Q9HBA0 whole entry): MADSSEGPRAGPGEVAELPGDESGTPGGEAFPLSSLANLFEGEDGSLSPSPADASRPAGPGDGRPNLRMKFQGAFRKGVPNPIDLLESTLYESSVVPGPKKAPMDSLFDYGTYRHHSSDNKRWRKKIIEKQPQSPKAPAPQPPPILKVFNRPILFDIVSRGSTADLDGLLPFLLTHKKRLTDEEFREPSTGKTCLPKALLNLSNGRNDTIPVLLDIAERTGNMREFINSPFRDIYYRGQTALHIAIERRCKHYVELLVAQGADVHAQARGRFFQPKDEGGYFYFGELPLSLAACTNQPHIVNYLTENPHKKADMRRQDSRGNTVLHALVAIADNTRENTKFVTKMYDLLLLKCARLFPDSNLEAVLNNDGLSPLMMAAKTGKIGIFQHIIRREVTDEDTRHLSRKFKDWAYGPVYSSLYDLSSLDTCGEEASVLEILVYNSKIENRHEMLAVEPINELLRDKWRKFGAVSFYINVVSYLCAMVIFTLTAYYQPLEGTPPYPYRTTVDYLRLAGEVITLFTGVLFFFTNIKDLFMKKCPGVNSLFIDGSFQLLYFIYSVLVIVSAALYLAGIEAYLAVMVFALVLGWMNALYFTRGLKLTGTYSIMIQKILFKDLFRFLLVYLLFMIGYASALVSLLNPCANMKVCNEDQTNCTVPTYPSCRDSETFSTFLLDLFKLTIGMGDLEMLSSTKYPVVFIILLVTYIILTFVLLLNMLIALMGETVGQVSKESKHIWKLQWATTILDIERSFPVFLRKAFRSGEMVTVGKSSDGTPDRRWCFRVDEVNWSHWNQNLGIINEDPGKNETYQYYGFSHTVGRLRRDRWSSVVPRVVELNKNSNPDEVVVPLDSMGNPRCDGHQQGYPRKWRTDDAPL
Summary of the method: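 A tetracycline-inducible CHO line expressing human TRPV4 plus aequorin was induced with 0.5 µg/ml tetracycline 24 h before the assay. Cells were loaded for 2 h in pH 7.2 F12 containing 30 mM HEPES, 1 mM CaCl2, 0.3% BSA and 15 µM coelenterazine. Test compound was added 2.5 min before 1 µM 4α-PDD. Luminescence was read on a CCD-camera luminometer, and IC50 was calculated.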

[9] = Unbound plasma exposure in pharmacodynamic and pain models; type: in vivo, rat
Summary of the method: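 Rats in the pain models were dosed orally with test compound in 1% Tween80/2% HPMC/97% water/methanesulfonic acid pH 2.2. Plasma drug levels were measured by LC-MS/MS after protein precipitation, using a structurally similar internal standard and calibration standards serially diluted into blank plasma from a 1 mg/mL DMSO stock.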

rTRPM8 = rTRPM8 (Rattus norvegicus, UniProt Q8R455); assay: TRP channel selectivity, luminescence calcium assay in CHO cells; type: cell-based
Summary of the method: (§1)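 Tetracycline-inducible stable CHO lines co-expressing aequorin were induced with 0.5 µg/ml tetracycline 24 h before the assay. Cells were loaded for 2 h in pH 7.2 F12 with 30 mM HEPES and 15 µM coelenterazine. Test compound was added 2.5 min before agonist: 200 µM 2-APB for TRPV3, or 1 µM icilin or 12 °C cold buffer for TRPM8. Luminescence was read by CCD luminometer, and IC50 was fitted.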

[10] = test system: 40 targets including GPCRs, ion channels, and kinases; assay: CEREP selectivity profiling; type: binding
rTRPV3 = target: T2, rTRPV3 (Rattus norvegicus, UniProt Q4QYD9); assay: TRP channel selectivity, luminescence calcium assay in CHO cells; type: cell-based
T2 sequence (Q4QYD9 1-791): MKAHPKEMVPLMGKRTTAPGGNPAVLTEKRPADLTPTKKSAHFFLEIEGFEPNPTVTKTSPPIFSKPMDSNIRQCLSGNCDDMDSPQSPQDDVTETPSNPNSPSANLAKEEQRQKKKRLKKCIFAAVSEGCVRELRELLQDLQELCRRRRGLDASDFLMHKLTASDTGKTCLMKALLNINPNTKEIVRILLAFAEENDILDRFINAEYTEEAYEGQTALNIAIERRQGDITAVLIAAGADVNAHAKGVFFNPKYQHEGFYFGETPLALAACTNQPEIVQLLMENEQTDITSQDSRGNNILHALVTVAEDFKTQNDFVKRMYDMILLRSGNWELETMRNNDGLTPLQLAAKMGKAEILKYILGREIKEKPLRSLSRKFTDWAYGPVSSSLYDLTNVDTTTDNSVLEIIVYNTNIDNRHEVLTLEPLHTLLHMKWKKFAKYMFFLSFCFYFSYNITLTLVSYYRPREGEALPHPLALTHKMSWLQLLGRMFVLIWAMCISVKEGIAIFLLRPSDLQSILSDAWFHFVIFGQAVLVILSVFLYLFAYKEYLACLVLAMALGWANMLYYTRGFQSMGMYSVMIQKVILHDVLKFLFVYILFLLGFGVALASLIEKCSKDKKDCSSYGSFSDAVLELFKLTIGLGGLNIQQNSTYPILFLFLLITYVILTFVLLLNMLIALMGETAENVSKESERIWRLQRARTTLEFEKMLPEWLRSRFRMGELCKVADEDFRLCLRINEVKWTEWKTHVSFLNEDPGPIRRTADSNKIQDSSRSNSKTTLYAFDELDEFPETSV
Summary of the method: as §1

C-fibers = details: cited from earlier work

SMILES: CCC(=N\O)/C(C)=C/c1ccc(F)cc1 [A-967079]
- Efficacy (CCI, SNL, CFA; CCI, SNL, CFA, MH, 62 mg/kg, p.o., ref Chen et al.[42]): ineffective
- effect on von Frey-evoked tactile allodynia (CCI, SNL, CFA; CFA or SNL models): no effect
- effect on AITC-induced licking/biting in vivo [1]: efficiently blocks

SMILES: Cn1cnc2ncn(Cc3nc(CCc4ccc(Cl)cc4)no3)c(=O)c21 [AMG0902, 1-((3-(4-Chlorophenethyl)-1,2,4-oxadiazol-5-yl)methyl)-7-methyl-1H-purin-6(7H)-one]
- rearing time ([2]; 300 mg/kg p.o., 1 h before): 308 ± 67 s
- total distance traveled ([2]; 300 mg/kg p.o., 1 h before): 7437 ± 900 cm
- effect on total distance traveled vs vehicle [2]: no significant effect
- rearing time ([3]; AMG0902 100 mg/kg p.o.): 264 ± 52 s
- effect on CFA-induced reduction in rearing [3]: no significant reduction
- fraction unbound at 15 min, 5 µg/mL [4]: 0.29
- effect on SNL-induced mechanical allodynia [5]: no significant effect
- Kp ([6]; brain): 0.2
- clearance ([6]; male, plasma, iv, 2 mg/kg): 41.7 mL/min/kg
- IC50 (rTRPA1): > 25 µM
- IC90 (rat TRPA1; CHO, read-out: IC90 against rat TRPA1): 300 nM
- IC50 (rat TRPA1; rTRPA1 (4-ONE) IC50, 35 µM 4-ONE): 585 ± 110 nM
- IC50 (rat TRPA1; rTRPA1 (AITC) IC50, 80 µM AITC): 68 ± 38 nM
- IC50 (rat TRPA1; rTRPA1 (Methylglyoxal) IC50, 2.74 mM methylglyoxal): 151 ± 5 nM
- IC50 (rat TRPA1; rTRPA1 (Osmol) IC50, 100 mOsmol hypo-osmolarity): 9.7 ± 2 nM
- IC90 (TRPA1 [7]): 1700 nM
- effect on AITC-induced licking/flinching (TRPA1 [8]): dose-dependent prevention
- IC50 (hTRPV1): > 10 µM
- IC50 (rat TRPV1): > 10 µM
- IC50 (mouse TRPA1): 113 ± 77 nM
- IC90 (human TRPA1): 186 ± 18 nM
- IC50 (hTRPV4): > 10 µM
- mean unbound plasma concentration ([9]; CFA Randall Selitto model, 300 mg/kg p.o.): 35 ± 11 µM
- mean unbound plasma concentration ([9]; CFA rearing model, 100 mg/kg p.o.): 6.1 ± 2.4 µM
- mean unbound plasma concentration ([9]; SNL model, 300 mg/kg p.o.): 8.4 µM
- mean Cu concentration (unbound plasma) ([9]; open field assay, 300 mg/kg p.o.): 12.6 ± 5.4 µM
- IC50 (rTRPM8): > 10 µM
- inhibition of specific ligand binding to each target ([10]; 40 targets profiled at CEREP): < 33%
- IC50 ([10]; read-out: in vitro potency at 40 targets profiled at CEREP): > 10 µM
- IC50 (rTRPV3): > 10 µM

SMILES: CC(C)c1ccc(NC(=O)Cn2cnc3c2c(=O)n(C)c(=O)n3C)cc1 [HC-030031]
- effect on mechanically evoked action potential firing in C-fibers (C-fibers): reduced mechanically evoked action potential firing

SMILES: NCC1(CC(=O)O)CCCCC1 [gabapentin, reference compound]
- effect on total distance traveled vs vehicle [2]: not significantly reduced
- effect on SNL-induced mechanical allodynia [5]: significantly reversed

SMILES: COc1ccc2cc([C@H](C)C(=O)O)ccc2c1 [naproxen, reference compound]
- rearing time ([3]; naproxen 3 mg/kg p.o.): 418 ± 49 cm
- effect on CFA-induced reduction in rearing [3]: significant inhibition
